Reference: ChEMBL document CHEMBL1165860, “Synthesis and potential cytotoxic activity of new phenanthrylphenol-pyrrolobenzodiazepines” (2010)
Calls of active or inactive are those of the source. The rule behind the calls is not given here.

Legend:
[1] = system: MCF7; test: Cell cycle arrest in human MCF7 cells assessed as accumulation at G0 phase at 4 uM after 24 hrs using propidium iodide staining by flow cytometry; assay type: functional
Procedure, shortened: (§1)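 MCF-7 cells were grown in DMEM with 10% fetal calf serum, penicillin and streptomycin, at 37 °C in 5% CO2. They were treated for 24 h at 2 and 4 µM, with DMSO-treated cells as controls. Cells were trypsinised, fixed in ice-cold 70% ethanol at 4 °C for 30 min, and RNaseA-treated at 37 °C for 30 min. Phases were read by flow cytometry.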

[2] = system: MCF7; test: Cell cycle arrest in human MCF7 cells assessed as accumulation at S phase at 4 uM after 24 hrs using propidium iodide staining by flow cytometry; assay type: functional; procedure, shortened: as §1
[3] = system: MCF7; test: Increase of cytosolic cytochrome c level in human MCF7 cells at 2 uM after 24 hrs by Western blot analysis; assay type: functional, cell-based
Procedure, shortened: (§2)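 MCF-7 cells were grown in DMEM with 10% FCS and penicillin/streptomycin at 37 °C in 5% CO2, then treated for 24 h. Cells were lysed in ice-cold RIPA buffer with protease inhibitors and NaF. Protein was measured by Bradford assay, and 30 µg per lane was run on 12% SDS-PAGE and transferred to PVDF. Antibody steps: primary at 4 °C overnight, HRP secondary 1:2000, chemiluminescent detection.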

[4] = system: MCF7; test: Increase of cytosolic cytochrome c level in human MCF7 cells at 4 uM after 24 hrs by Western blot analysis; assay type: functional, cell-based; procedure, shortened: as §2
[5] = system: MCF7; test: Induction of apoptosis in human MCF7 cells assessed as increase of caspase 8 activation at 4 uM after 1 hr by […] method; assay type: functional, cell-based
Procedure, shortened: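 Colorimetric caspase-8 kit on lysates of treated MCF-7 cells. The IETD-pNA substrate was incubated with cell lysate at 37 °C for 1 h, and absorbance was read at 405 nm. Untreated cells served as the control.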

[6] = system: MCF7; test: Increase of PARP cleavage in human MCF7 cells at 4 uM after 24 hrs by Western blot analysis; assay type: functional, cell-based; procedure, shortened: as §2
[7] = system: HL-60(TB); test: Growth inhibition of human HL-60(TB) cells after 24 hrs by MTT assay; assay type: functional; details: HL-60, 24 h
[8] = system: MOLT-4; test: Growth inhibition of human MOLT4 cells after 24 hrs by MTT assay; assay type: functional; details: MOLT-4, 24 h
[9] = system: SR; test: Growth inhibition of human SR cells after 24 hrs by MTT assay; assay type: functional
[10] = system: A549; test: Growth inhibition of human A549 cells after 24 hrs by MTT assay; assay type: functional; details: A549, 24 h
[11] = system: HOP-92; test: Growth inhibition of human HOP92 cells after 24 hrs by MTT assay; assay type: functional; details: HOP-92, 24 h
[12] = system: NCI-H226; test: Growth inhibition of human NCI-H226 cells after 24 hrs by MTT assay; assay type: functional; details: NCI-H226, 24 h
[13] = system: NCI-H23; test: Growth inhibition of human NCI-H23 cells after 24 hrs by MTT assay; assay type: functional; details: NCI-H23, 24 h
[14] = system: NCI-H522; test: Growth inhibition of human NCI-H522 cells after 24 hrs by MTT assay; assay type: functional; details: NCI-H522, 24 h
[15] = system: HCT-116; test: Growth inhibition of human HCT116 cells after 24 hrs by MTT assay; assay type: functional; details: HCT-116, 24 h
[16] = system: SF-268; test: Growth inhibition of human SF268 cells after 24 hrs by MTT assay; assay type: functional; details: SF-268, 24 h
[17] = system: SNB-19; test: Growth inhibition of human SNB19 cells after 24 hrs by MTT assay; assay type: functional; details: SNB-19, 24 h
[18] = system: SNB-75; test: Growth inhibition of human SNB75 cells after 24 hrs by MTT assay; assay type: functional; details: SNB-75, 24 h
[19] = system: LOX IMVI; test: Growth inhibition of human LOXIMVI cells after 24 hrs by MTT assay; assay type: functional
[20] = system: Malme-3M; test: Growth inhibition of human MALME-3M cells after 24 hrs by MTT assay; assay type: functional
[21] = system: M14; test: Growth inhibition of human M14 cells after 24 hrs by MTT assay; assay type: functional; details: M14, 24 h
[22] = system: SK-MEL-28; test: Growth inhibition of human SK-MEL-28 cells after 24 hrs by MTT assay; assay type: functional; details: SK-MEL-28, 24 h
[23] = system: SK-MEL-5; test: Growth inhibition of human SK-MEL-5 cells after 24 hrs by MTT assay; assay type: functional; details: SK-MEL-5, 24 h
[24] = system: OVCAR-8; test: Growth inhibition of human OVCAR8 cells after 24 hrs by MTT assay; assay type: functional; details: OVCAR-8, 24 h
[25] = system: 786-0; test: Growth inhibition of human 786-0 cells after 24 hrs by MTT assay; assay type: functional; details: 786-0, 24 h
[26] = system: ACHN; test: Growth inhibition of human ACHN cells after 24 hrs by MTT assay; assay type: functional
[27] = system: CAKI-1; test: Growth inhibition of human Caki1 cells after 24 hrs by MTT assay; assay type: functional; details: CAKI-1, 24 h
[28] = system: SN12C; test: Growth inhibition of human SN12C cells after 24 hrs by MTT assay; assay type: functional
[29] = system: MCF7; test: Growth inhibition of human MCF7 cells after 24 hrs by MTT assay; assay type: functional; details: MCF7, 24 h
[30] = system: NCI/ADR-RES; test: Growth inhibition of human NCI/ADR-RES cells after 24 hrs by MTT assay; assay type: functional
[31] = system: MDA-MB-231; test: Growth inhibition of human MDA-MB-231 cells after 24 hrs by MTT assay; assay type: functional; details: MDA-MB-231, 24 h
[32] = Growth inhibition of human Hs 578T cells after 24 hrs by MTT assay; assay type: functional
[33] = system: BT-549; test: Growth inhibition of human BT549 cells after 24 hrs by MTT assay; assay type: functional; details: BT-549, 24 h
[34] = system: T47D; test: Growth inhibition of human T47D cells after 24 hrs by MTT assay; assay type: functional
[35] = system: MCF7; test: Cytotoxicity against human MCF7 cells at 2 uM after 24 hrs by MTT assay relative to control; assay type: functional
Procedure, shortened: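 MCF-7 cells were seeded at 10,000 cells/well in DMEM with 10% fetal calf serum. They were exposed to 0.5, 1, 2 and 4 µM for 24 h. MTT reduction to formazan was read at 570 nm, with untreated controls taken as 100% viability. DMSO-treated cells served as an additional control.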

[36] = system: Nucleic Acid; test: Inhibition of Escherichia coli pBR322 DNA cleavage after 16 hrs by RED100-restriction endonuclease digestion assay; assay type: nucleic-acid assay
Procedure, shortened: (§3)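 pBR322 DNA was preincubated with compound at final 2, 4, 8, 16 and 32 µM for 16 h at 37 °C. BamHI (10 U/µl) in BamHI buffer was then added for 2 h at 37 °C. Products were separated on agarose in 0.5× Tris–acetate EDTA at 80 V for 1 h and stained with ethidium bromide. Cut and uncut DNA served as controls.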

[37] = system: Nucleic Acid; test: Inhibition of Escherichia coli pBR322 DNA cleavage at 16 uM after 16 hrs by RED100-restriction endonuclease digestion assay; assay type: nucleic-acid assay; procedure, shortened: as §3
[38] = system: MCF7; test: Cell cycle arrest in human MCF7 cells assessed as accumulation at G0 phase at 2 uM after 24 hrs using propidium iodide staining by flow cytometry; assay type: functional; procedure, shortened: as §1
[39] = system: MCF7; test: Cell cycle arrest in human MCF7 cells assessed as accumulation at G1 phase at 2 uM after 24 hrs using propidium iodide staining by flow cytometry; assay type: functional; procedure, shortened: as §1

COc1cc2c(cc1OCCCOc1ccc(-c3cc4ccccc4c4ccccc34)cc1)N=C[C@@H]1CCCN1C2=O
Activity [1]: 8.35%
Activity [2]: 13.05%
Activity [3]: Active
Activity [4]: Active
Activity [5]: Active
Activity [6]: Active
GI50 [7]: 170 nM
GI50 [8]: 180 nM
GI50 [9]: 220 nM
GI50 [10]: 720 nM
GI50 [11]: 360 nM
GI50 [12]: 1170 nM
GI50 [13]: 1410 nM
GI50 [14]: 120 nM
GI50 [15]: 250 nM
GI50 [16]: 860 nM
GI50 [17]: 1160 nM
GI50 [18]: 210 nM
GI50 [19]: 1020 nM
GI50 [20]: 1590 nM
GI50 [21]: 570 nM
GI50 [22]: 1260 nM
GI50 [23]: 1060 nM
GI50 [24]: 420 nM
GI50 [25]: 700 nM
GI50 [26]: 1260 nM
GI50 [27]: 400 nM
GI50 [28]: 510 nM
GI50 [29]: 170 nM
GI50 [30]: 1670 nM
GI50 [31]: 290 nM
GI50 [32]: 1020 nM
GI50 [33]: 270 nM
GI50 [34]: 80 nM
Activity [35]: <=50%
inhibition [36]: Dose-dependent effect
inhibition [37]: 100%
Activity [38]: 4.47%
Activity [39]: 68.99%
